ARNT-TACC3 inh – disrupts binding between human ARNT and TACC3. inhibition, % at 9.99 µM. AlphaScreen His-ARNT PAS-B/GST-TACC3 binding, luminescence; TACC3 fragment carries E629A point mutation. 0.66% of 390,000 active;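 active means mean inhibition of replicates at least 50% and at least half of replicates each reaching 50%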
Efflux pump inh – blocks antifungal efflux pumps in multiplex yeast assay | S. cerevisiae Candida pump triplex, Nile Red efflux | inhibition, % at 10 µM | 0.44% of 330,000 active;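 active means plate passing quality check with inhibition over a set limit, or well fluorescence over plate mean plus 4 SD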;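 further: Nile Red retained in pooled yeast measured as flow cytometry median fluorescence; higher means more Nile Red kept so more efflux inhibition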
cardiac RTF act – increases calcium sensitivity of human cardiac regulated thin filaments. P19429+P45379. IANBD-labeled TnC RTF fluorescence at EC20 calcium; 0% EC20 calcium, 100% full calcium. activation, % at 7.2 µM. 0.24% of 340,000 active;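 active means activation above the mean over all tested compounds plus 3 SD, cut at about 30% in these data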;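 further: rise in fluorescence read as greater calcium sensitivity of cardiac thin filaments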
UCH37 DUB inh – blocks the human deubiquitinase UCH37; Q9Y5K5; purified proteasome/UCH37, Ub-AMC cleavage fluorescence; inhibition, % (test concentration not listed); 0.33% of 330,000 active; AID 588478;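 active means mean inhibition over replicate wells above about 20%, limit read from the data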
Target sequence (Q9Y5K5 whole entry, looked up): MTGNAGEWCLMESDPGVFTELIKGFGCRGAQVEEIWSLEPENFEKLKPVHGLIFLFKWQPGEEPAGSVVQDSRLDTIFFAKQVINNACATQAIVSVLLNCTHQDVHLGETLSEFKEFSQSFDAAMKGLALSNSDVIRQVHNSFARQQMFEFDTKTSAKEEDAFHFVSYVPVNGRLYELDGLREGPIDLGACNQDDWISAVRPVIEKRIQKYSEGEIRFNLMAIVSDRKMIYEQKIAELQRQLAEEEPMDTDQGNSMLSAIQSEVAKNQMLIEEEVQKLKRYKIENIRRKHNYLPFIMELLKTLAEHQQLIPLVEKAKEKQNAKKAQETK
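Test system – human UCH37 enzyme supplied as purified proteasome complex · Incubation – 30 min preincubation with enzyme, 25 min cleavage at room temperature · Detection – AMC fluorescence from Ub-AMC cleavage, excitation 355 nm, emission 460 nm · Benchmarks – no-proteasome wells (full inhibition) and compound-free wells (no inhibition)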
RTF Ca sens inh – cardiac RTF calcium desensitization; 0.12% of 340,000 active; AID 493244; IANBD-labeled cardiac RTF, Ca2+ fluorescence; P19429+P45379; inhibition, % at 7.15 µM;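 active means inhibition above the mean inhibition of all tested compounds plus 3 SD, cut at about 17% in these data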;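 further: assay run at fixed EC70 calcium of 1.6 mM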
SUMO Mot1 rescue – SUMOylation pathway inhibition by Mot1-301 growth rescue. S. cerevisiae Mot1-301 growth rescue, ATP luminescence, 38.5C; percent above DMSO median, 100 means doubled. growth rescue, % at 18.8 µM. 1% of 320,000 active;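 active means every valid replicate shows activation above 250% relative to neutral control wells; inactive means the rest, any valid replicate at or below 250%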
Cmpd fluor yeast – flagged as fluorescent in efflux inhibitor counter-screen | shares compounds with Efflux pump inh | S. cerevisiae AD/pABC3, compound fluorescence, flow cytometry | fluorescence ratio to DMSO, % at 10 µM | 4% of 1,700 active | AID 588517;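 active means fluorescence ratio to DMSO above its plate's cutoff, the plate mean ratio plus 5 SD, cut at about 210% in these data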;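 further: unstained yeast with no Nile Red so the signal is compound autofluorescence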
CaMdr1 efflux inh – Candida Mdr1 efflux pump inhibition | shares compounds with Efflux pump inh | S. cerevisiae AD/CaMDR1, Nile Red efflux, flow cytometry | inhibition, % at 10 µM | 1% of 1,700 active; in the data active means inhibition above about 26%;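 further: higher means more Nile Red retained so more efflux inhibition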
CaCdr2 efflux inh – Candida Cdr2 efflux pump inhibition; shares compounds with Efflux pump inh; S. cerevisiae AD/CaCDR2, Nile Red retention, flow cytometry; Nile Red retention ratio vs DMSO, % at 10 µM; 4% of 1,700 active; AID 588520; in the data active means Nile Red retention ratio vs DMSO above about 190%;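 further: higher ratio means more blocking of Cdr2 efflux of the dye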
Cdr1 pump inh – blocks the Candida albicans Cdr1 efflux pump in yeast; shares compounds with Efflux pump inh; S. cerevisiae AD/CaCDR1, Nile Red efflux, flow cytometry; inhibition, % at 10 µM; 1% of 1,700 active; AID 588522;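 active means inhibition above the screen-wide mean plus twice its standard deviation, cut at about 32% in these data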
A number is an active result; ! = not confirmed by another sample. Most compounds without a hit are left out; they make up all but 2.1% or so of the library.

Results for CCC(Cc1ccccc1)=NNC(=O)CCn1nnc2ccccc21 ?
UCH37 DUB inh: inactive

How did C#CCOCCOCCOCCNc1nc(N2CCN(C(=O)[C@H](CCC(=O)O)n3cc([C@@H](N)CCCCN)nn3)CC2)nc(N2CCN(C(=O)[C@H](CCC(=O)O)n3cc([C@@H](N)CCCCN)nn3)CC2)n1 do in these assays?
ARNT-TACC3 inh: inactive; Efflux pump inh: inactive; cardiac RTF act: inactive; UCH37 DUB inh: inactive; RTF Ca sens inh: inactive; SUMO Mot1 rescue: inactive

What do the screens show for `OC(COCC1COc2ccccc2O1)CN1CCN(c2ccccc2)CC1` (centres undefined)?
ARNT-TACC3 inh: inactive; Efflux pump inh: 1.0; cardiac RTF act: inactive; UCH37 DUB inh: inactive; RTF Ca sens inh: inactive; SUMO Mot1 rescue: inactive; Cmpd fluor yeast: inactive; CaMdr1 efflux inh: inactive; CaCdr2 efflux inh: inactive; Cdr1 pump inh: inactive

How did COc1ccc(CCC(=O)Nc2cc(S(=O)(=O)N3CCCCC3)ccc2N(C)C)cc1 do in these assays?
ARNT-TACC3 inh: inactive; Efflux pump inh: 1.1; cardiac RTF act: inactive; UCH37 DUB inh: inactive; RTF Ca sens inh: inactive; SUMO Mot1 rescue: inactive; Cmpd fluor yeast: inactive; CaMdr1 efflux inh: inactive; CaCdr2 efflux inh: inactive; Cdr1 pump inh: inactive

Results for O=C(COC(=O)c1ccc2ccccc2c1)Nc1ncc(C(F)(F)F)cc1Cl ?
ARNT-TACC3 inh: inactive; Efflux pump inh: inactive; cardiac RTF act: inactive; UCH37 DUB inh: inactive; RTF Ca sens inh: inactive; SUMO Mot1 rescue: inactive

Results for Cc1ccc(-c2nnc(N)s2)cc1 ?
ARNT-TACC3 inh: inactive; Efflux pump inh: 5.5; cardiac RTF act: inactive; UCH37 DUB inh: inactive; RTF Ca sens inh: inactive; SUMO Mot1 rescue: inactive; Cmpd fluor yeast: inactive; CaMdr1 efflux inh: inactive; CaCdr2 efflux inh: inactive; Cdr1 pump inh: inactive

How did O=C(N/N=C/c1ccc(N2CCOCC2)cc1)c1ccc(NS(=O)(=O)c2cccs2)cc1 do in these assays?
ARNT-TACC3 inh: inactive; Efflux pump inh: inactive; cardiac RTF act: inactive; RTF Ca sens inh: inactive; SUMO Mot1 rescue: inactive

Results for N#Cc1ccc(OCC(=O)N2CCN(c3ccc(C(F)(F)F)cn3)CC2)cc1 ?
ARNT-TACC3 inh: inactive; Efflux pump inh: 0.8; cardiac RTF act: inactive; UCH37 DUB inh: inactive; RTF Ca sens inh: inactive; SUMO Mot1 rescue: inactive; Cmpd fluor yeast: inactive; CaMdr1 efflux inh: inactive; CaCdr2 efflux inh: inactive; Cdr1 pump inh: inactive

Results for O=C(NCc1ccccn1)Nc1cccc(Cl)c1 ?
ARNT-TACC3 inh: inactive; Efflux pump inh: inactive; cardiac RTF act: inactive; UCH37 DUB inh: inactive; RTF Ca sens inh: inactive; SUMO Mot1 rescue: inactive

What do the screens show for `CC(=NN1CCN(Cc2ccccc2)CC1)c1ccco1`?
UCH37 DUB inh: inactive

Results for CCC(NC(=O)c1cc(COc2ccc(OC)cc2Cl)on1)c1ccncc1 (centres undefined) ?
ARNT-TACC3 inh: inactive; Efflux pump inh: inactive; cardiac RTF act: inactive; UCH37 DUB inh: inactive; RTF Ca sens inh: inactive; SUMO Mot1 rescue: inactive; Cmpd fluor yeast: inactive; CaMdr1 efflux inh: inactive; CaCdr2 efflux inh: inactive; Cdr1 pump inh: inactive

Results for CCOC(=O)Cc1cc(-c2ccc(OC)cc2)nc2ccc3ccccc3c12 ?
ARNT-TACC3 inh: inactive; Efflux pump inh: 10.2; cardiac RTF act: inactive; UCH37 DUB inh: inactive; RTF Ca sens inh: inactive; SUMO Mot1 rescue: inactive; Cmpd fluor yeast: inactive; CaMdr1 efflux inh: inactive; CaCdr2 efflux inh: inactive; Cdr1 pump inh: inactive

What do the screens show for `CCn1cc(CNC(=O)c2cccc([N+](=O)[O-])c2)c(C)n1`?
ARNT-TACC3 inh: inactive; Efflux pump inh: 11.1; cardiac RTF act: inactive; UCH37 DUB inh: inactive; RTF Ca sens inh: inactive; SUMO Mot1 rescue: inactive; Cmpd fluor yeast: inactive; CaMdr1 efflux inh: inactive; CaCdr2 efflux inh: inactive; Cdr1 pump inh: inactive

Results for Nc1nonc1-n1nnc(C(=O)NN=Cc2ccoc2)c1-c1ccccc1 ?
UCH37 DUB inh: inactive

How did O=C1NCCCC1C(=O)NN=Cc1ccccc1O (centres undefined) do in these assays?
UCH37 DUB inh: inactive

How did O=[N+]([O-])c1cc(C(F)(F)F)ccc1NCCc1ccccn1 do in these assays?
ARNT-TACC3 inh: inactive; Efflux pump inh: 0.9; cardiac RTF act: inactive; UCH37 DUB inh: inactive; RTF Ca sens inh: inactive; SUMO Mot1 rescue: inactive; Cmpd fluor yeast: inactive; CaMdr1 efflux inh: inactive; CaCdr2 efflux inh: inactive; Cdr1 pump inh: inactive

Results for O=C(Cc1cc(=O)[nH][nH]1)N/N=C/c1cccc(Cl)c1Cl ?
ARNT-TACC3 inh: inactive; Efflux pump inh: 18.9!; cardiac RTF act: inactive; RTF Ca sens inh: inactive; SUMO Mot1 rescue: inactive; Cmpd fluor yeast: inactive; CaMdr1 efflux inh: inactive; CaCdr2 efflux inh: inactive; Cdr1 pump inh: inactive

What do the screens show for `O=C(COc1ccc(-c2ccccc2)cc1)NNC(=O)Nc1ccc(F)cc1F`?
ARNT-TACC3 inh: inactive; Efflux pump inh: 3.0; cardiac RTF act: inactive; UCH37 DUB inh: inactive; RTF Ca sens inh: inactive; SUMO Mot1 rescue: inactive; Cmpd fluor yeast: inactive; CaMdr1 efflux inh: inactive; CaCdr2 efflux inh: inactive; Cdr1 pump inh: inactive

How did CC1(C)Cc2c(ccc3ccccc23)C(c2cc3ccccc3oc2=O)=N1 do in these assays?
ARNT-TACC3 inh: inactive; Efflux pump inh: inactive; cardiac RTF act: inactive; UCH37 DUB inh: inactive; RTF Ca sens inh: inactive; SUMO Mot1 rescue: inactive

Results for Nc1nonc1-n1nnc(C(=O)N/N=C/c2c(Cl)cccc2Cl)c1CSC1=NCCS1 ?
ARNT-TACC3 inh: inactive; Efflux pump inh: inactive; cardiac RTF act: inactive; RTF Ca sens inh: inactive; SUMO Mot1 rescue: inactive; Cmpd fluor yeast: inactive; CaMdr1 efflux inh: inactive; CaCdr2 efflux inh: inactive; Cdr1 pump inh: inactive

What do the screens show for `COc1ccc(-c2nc(C(N)=O)c3[nH]c(=O)n(-c4ccccc4OC)c3n2)c(OC)c1`?
ARNT-TACC3 inh: inactive; Efflux pump inh: inactive; cardiac RTF act: inactive; UCH37 DUB inh: inactive; RTF Ca sens inh: inactive; SUMO Mot1 rescue: inactive; Cmpd fluor yeast: inactive; CaMdr1 efflux inh: inactive; CaCdr2 efflux inh: inactive; Cdr1 pump inh: inactive

Results for O=C1/C(=C\c2cc([N+](=O)[O-])ccc2O)SC(=S)N1Cc1ccc(Cl)cc1 ?
ARNT-TACC3 inh: inactive; Efflux pump inh: 0.7; cardiac RTF act: 135; UCH37 DUB inh: inactive; RTF Ca sens inh: inactive; SUMO Mot1 rescue: inactive; Cmpd fluor yeast: 507; CaMdr1 efflux inh: inactive; CaCdr2 efflux inh: 232; Cdr1 pump inh: inactive

What do the screens show for `O=C(COc1ccc(Br)cc1)Nc1ccc(C(=O)Nc2ccccc2C(=O)O)cc1`?
ARNT-TACC3 inh: inactive; Efflux pump inh: 1.2; cardiac RTF act: inactive; RTF Ca sens inh: inactive; SUMO Mot1 rescue: inactive; Cmpd fluor yeast: inactive; CaMdr1 efflux inh: inactive; CaCdr2 efflux inh: inactive; Cdr1 pump inh: inactive

Screens deposited in PubChem by several laboratories.
